Experimental data reported in ChEMBL document CHEMBL1799968, “Dimethyl-diphenyl-propanamide derivatives as nonsteroidal dissociated glucocorticoid receptor agonists” (J Med Chem, 2010).

Key:
[1] = test system: Rattus norvegicus; assay: Toxicity in carrageenan-induced paw edema Sprague-Dawley rat model assessed as increase in blood glucose level at 100 mg/kg, po measured […] by glucometer; assay type: organism-based; design: dose 100 mg/kg, route oral; details: in vivo
Outline: (§1)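 Carrageenan paw edema rats (male SD, fasted, single oral dose, carrageenan 2 h postdose). Blood glucose was read by glucometer on tail-nick samples, at baseline and 5 h after dosing.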

[2] = test system: Rattus norvegicus; assay: Antiinflammatory activity against carrageenan-induced paw edema Sprague-Dawley rat model assessed as inhibition of hind paw swelling at 100 mg/kg, po measured after 5 hrs post carrageenan challenge; assay type: functional
Outline: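 Male SD rats, fasted overnight plus up to 6 h more. Baseline hind paw volume taken by water plethysmometer. A single oral dose was given in a biologically acceptable medium. 2 h later, under anaesthesia, 1% carrageenan in PBS was injected subcutaneously into both hind paws. Volume was read 3 h post challenge, and swelling was taken as post-challenge minus baseline.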

[3] = test system: Rattus norvegicus; assay: Serum concentration in fasted Sprague-Dawley rat at 30 mg/kg, po after 6 hrs; details: in vivo
[4] = test system: Rattus norvegicus; assay: Toxicity in fasted Sprague-Dawley rat assessed as induction of TAT activity in liver homogenates at 7.5 to 30 mg/kg, po after 6 hrs; assay type: organism-based; design: dose 7.5-30 mg/kg, route oral; details: in vivo
Outline: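 Male SD rats, fasted, single oral dose. Liver was biopsied 6 h postdose, snap frozen, homogenised in 150 mM KCl and centrifuged. Protein-normalised supernatants were assayed for TAT activity, read as OD at 340 nm. Values are given as % of TAT activity in prednisolone-treated (30 mg/kg) rats.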

[5] = test system: Rattus norvegicus; assay: Serum concentration in fasted Sprague-Dawley rat at 7.5 mg/kg, po after 6 hrs; details: in vivo
[6] = test system: Rattus norvegicus; assay: Toxicity in carrageenan-induced paw edema Sprague-Dawley rat model assessed as increase in blood glucose level at 30 mg/kg, po measured […] by glucometer; assay type: organism-based; design: dose 30 mg/kg, route oral; details: in vivo; outline: as §1

serum concentration [3] | serum concentration [5] | SMILES | Activity [1] | inhibition in vivo at 100 mg/kg [2] | Activity [4] | Activity [6]
– | – | CC(C)(C(=O)Nc1nccs1)[C@@H](c1ccccc1)c1ccc(O)cc1 | Non-toxic | 46% | – | –
311 nM | 59 nM | CC(C)(C(=O)Nc1nncs1)[C@H]1c2ccccc2Oc2cc(O)ccc21 | – | – | Non-toxic | < 1%
